Source: PubChem BioAssay (several laboratories)
Only some compounds are listed: those with a hit (about 1.3% of all), similar ones and a draw of the others.
CHT block: inhibitors of human choline transporter CHT; 310,000 compounds, 0.86% hits; AID 488975; CHT-expressing cells, membrane potential dye, choline response; stronger effect = lower value; Q9GZV3; B-score at 10 µM;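 active = B-score over 3 SD under the library average, and starting fluorescence ratio not unusually high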;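 also: choline stimulus applied at its EC90 after an EC20 pre-addition; B-score computed on integrated fluorescence ratio after choline addition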
proCasp3 act: activators of human procaspase-3; recombinant procaspase-3 D3A, Ac-DEVD-pNA absorbance 405 nm; AID 463141; P42574; 330,000 compounds, 0.11% hits; activation, % at 8.5 µM;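 active = activation above the mean of all tested compounds plus 3 SD, cut at about 21% in these data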
Target sequence (P42574 whole entry D9A/D28A/D175A): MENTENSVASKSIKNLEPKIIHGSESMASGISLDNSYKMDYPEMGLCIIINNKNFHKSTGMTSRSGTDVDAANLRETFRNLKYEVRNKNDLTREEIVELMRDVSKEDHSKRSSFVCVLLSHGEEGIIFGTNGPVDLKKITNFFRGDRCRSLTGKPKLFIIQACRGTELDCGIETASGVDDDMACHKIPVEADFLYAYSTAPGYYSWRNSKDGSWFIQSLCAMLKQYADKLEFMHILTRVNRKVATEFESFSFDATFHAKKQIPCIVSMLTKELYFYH
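Assay system – Procaspase-3 D3A mutant, all three cleavage aspartates alanine · Controls – DMSO-only low control, 5 µM PC-3 D3A high control · Schedule – 1 h compound preincubation, 2 h substrate hydrolysis at 25 °C · Signal – 405 nm absorbance of p-nitroaniline, reads at 0 and 120 min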
procasp7 counter: activates human procaspase-7, counter-screen for procaspase-3 activators; P55210; recombinant procaspase-7, Ac-DEVD-pNA absorbance 405 nm; D23A/D198A/D206A triple mutant, cannot self-cleave; scale: DMSO 0, 5 µM enzyme 100; activation, % at 8.5 µM; 330,000 compounds, 0.093% hits; AID 463210;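 active = percent activation above the screen-wide mean plus 3 SD, cut at about 25% in these data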
Target sequence (P55210 whole entry D23A/D198A/D206A): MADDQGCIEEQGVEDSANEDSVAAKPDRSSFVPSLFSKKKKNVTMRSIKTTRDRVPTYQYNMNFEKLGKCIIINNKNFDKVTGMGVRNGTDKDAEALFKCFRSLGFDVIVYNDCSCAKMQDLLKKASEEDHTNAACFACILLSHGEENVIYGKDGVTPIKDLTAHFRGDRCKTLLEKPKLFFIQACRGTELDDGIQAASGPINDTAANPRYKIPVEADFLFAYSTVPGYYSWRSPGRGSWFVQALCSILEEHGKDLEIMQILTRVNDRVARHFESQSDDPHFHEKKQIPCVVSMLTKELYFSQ
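Assay system: Uncleavable procaspase-7 mutant enzyme / Input: 2 µM procaspase-7 mutant as dispensed / Dosing: single nominal 8.5 µM compound dose, 0.8% DMSO final / Timing: 1 h enzyme–compound preincubation and 2 h substrate reaction, both 25 °C / Detection: p-Nitroaniline absorbance at 405 nm, read at 0 and 120 min / Replication: singlicate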
CHT PAM: human CHT allosteric activation. CHT-expressing cells, membrane potential dye, choline EC20; stronger effect = higher value; LV-AA mutant CHT in HEK293 cells. B-score at 10 µM. 310,000 compounds, 0.49% hits. Q9GZV3;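 active = initial fluorescence not abnormally high and integrated response B-score, plate-corrected, over 3 SD above library mean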
CHT block conf: confirmation of human choline transporter CHT inhibitors | 2,400 compounds, 70% hits | CHT activity remaining % of control (stronger effect = lower value), % at 10 µM | CHT-expressing cells, choline membrane potential dye; LV-to-AA substituted CHT, HEK293 cells | shares compounds with CHT block;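 active = choline transporter activity left, mean of duplicates at 10 µM, below buffer-only control mean minus 3 SD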;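 also: depolarization triggered by choline at its EC90 following an EC20 pre-addition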
HEK293 CHT ctr: activity in parental HEK293 cells lacking CHT; shares compounds with CHT block; membrane potential dye, choline response; active = decrease or increase beyond buffer ±3SD; membrane potential ratio readout (active if shifted either direction beyond buffer ±3SD; no single direction) at 10 µM; 2,400 compounds, 4% hits; AID 493222;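 also: parental cells lack the transporter so any hit is non-specific; ratio is peak minus trough fluorescence over baseline after EC90 choline challenge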
Each line names hits and unclear results; the compound was inactive in the other large screens (follow-up assays come after a bar, where shown).

Cc1sc2ncnc(NCc3ccco3)c2c1C	CHT block -5.4 | CHT block conf 65% | HEK293 CHT ctr inactive
CSc1ccc(CCNC(=O)CCc2nnc3ccc(N4CCCC4)nn23)cc1	CHT block -5.3 | CHT block conf inactive | HEK293 CHT ctr inactive
Cc1ccccc1CNc1ccc(C(CC(N)=O)NC(=O)c2ccccc2)cc1[N+](=O)[O-] (stereo not given)	CHT block -5.39 | CHT block conf inactive | HEK293 CHT ctr inactive
COc1cccc(NC(=O)c2nc(S(C)(=O)=O)ncc2Cl)c1	CHT block -6.85 | CHT block conf 36.0% | HEK293 CHT ctr inactive
OC(CNC1Cc2ccccc2C1)c1ccccc1 (stereo not given)	CHT block -5.2 | CHT block conf 52% | HEK293 CHT ctr inactive
Cc1ccc2c(c1)N(S(=O)(=O)c1ccc(CN3C(=O)c4cccnc4C3=O)cc1)CCO2	none
O=C(CCCSc1nc2ccccc2s1)NC1=NCCS1	CHT block -15 | CHT block conf 4.3% | HEK293 CHT ctr inactive
Cc1ccc(C(=O)N/C(=C\c2cccs2)C(=O)NC2CCCCC2)cc1	CHT block -5.1 | CHT block conf 22.1% | HEK293 CHT ctr inactive
O=C(O)c1ccc(Cl)cc1Nc1nc2cc(Cl)ccc2o1	none
CN(C)Cc1c(C(=O)N/N=C/c2ccco2)nnn1-c1nonc1N	none
CCCn1c2ccccc2c2cnn(CC(=O)NCCCN3CCCCC3)c(=O)c21	CHT block -9.3 | CHT block conf 21% | HEK293 CHT ctr inactive
O=C(CN1CCOCC1)N1CCN(S(=O)(=O)c2ccccc2)C1c1ccccc1 (stereo not given)	CHT block -6.9 | CHT block conf inactive | HEK293 CHT ctr -9.8
Cc1ccc(S(=O)(=O)Oc2ccccc2/C=C2\SC(=O)NC2=O)cc1	CHT block -5.6 | CHT block conf 49% | HEK293 CHT ctr inactive
Cc1ccc(C)c(NC(=O)CCc2nnc3ccc(N4CCCC4)nn23)c1	none
Brc1ccc(C2=Nc3ccccc3C(c3ccncc3)=NN2)cc1	CHT block -10.8 | CHT block conf inactive | HEK293 CHT ctr inactive
Cc1ccc(-c2nnc(OCC3CCCO3)c3ccccc23)cc1 (stereo not given)	CHT block -5.49 | CHT block conf 45.4% | HEK293 CHT ctr inactive
Cc1cccc(N=Cc2cc(Br)cc(Cl)c2O)c1	CHT block -7.83 | CHT block conf 57.0% | HEK293 CHT ctr inactive
O=C(Cn1ncc2c3ccccc3n(Cc3ccccc3)c2c1=O)NCCCN1CCCC1	CHT block -9 | CHT block conf 25% | HEK293 CHT ctr inactive
Cc1cccc(-c2nc(CN3CCCC(C(=O)NC4CCCCC4)C3)c(C)o2)c1 (stereo not given)	CHT block -5.7 | CHT block conf inactive | HEK293 CHT ctr inactive
Cc1ccc(S(=O)(=O)N2CCCC2C(=O)N2CCCCCC2)cc1 (stereo not given)	none
CC(C)n1cc([C@@H]2C[C@H]3CN(Cc4cccc(Cl)c4)C(=O)[C@]34CCCN24)cn1	CHT block -5.29 | CHT block conf inactive | HEK293 CHT ctr inactive
CSc1ccc(/C=C(/NC(=O)c2ccco2)C(=O)N2CCOCC2)cc1	none
O=C(NCCCN1CCOCC1)c1ccc2c(=O)n(-c3ccc(F)c(Cl)c3)c(=S)[nH]c2c1	CHT block -11 | CHT block conf 21% | HEK293 CHT ctr inactive
Cc1ccc2c(c1)N(CC(=O)O)C(=O)CO2	none
O=C(CCCNC(=O)c1ccc(Cl)cc1)OCc1cccc(Br)c1	none
O=C(C1CCCN(c2ncnc3c2nc2n3CCCCC2)C1)N1CCN(c2ccc(F)cc2)CC1 (stereo not given)	CHT block -8 | CHT block conf 37% | HEK293 CHT ctr inactive
CNS(=O)(=O)c1cn(CC(=O)NCc2ccc(F)cc2)cc1S(=O)(=O)NC	none
CC1CCCCC1NC(=O)Cn1nc(-c2ccccc2)ccc1=O (stereo not given)	CHT block -5.37 | CHT block conf 64.2% | HEK293 CHT ctr inactive
CC1CCN(CCNC(=O)CCS(=O)(=O)c2ccc(Br)cc2)CC1	CHT block -5.3 | CHT block conf inactive | HEK293 CHT ctr inactive
O=C(NCCN1CCOCC1)c1ccc(Cl)c(S(=O)(=O)N2CCCCCC2)c1	none
Cc1ccc(-c2csc3ncn(CC#N)c(=O)c23)cc1	CHT block -5.6 | CHT block conf 50% | HEK293 CHT ctr inactive
CN(C)c1ccc(NC(=O)CSc2nc(C3CC3)nc3ccccc23)cc1	none
C=CCc1ccc(OCC(O)CN2CCC(Cc3ccccc3)CC2)c(OC)c1 (stereo not given)	CHT block -7.2 | CHT block conf 31% | HEK293 CHT ctr inactive
Cc1ccc(NC(=O)c2ccc(CN3CC(=O)N4CCCCC4C3=O)cc2)c(C)c1 (stereo not given)	CHT block -5.5 | CHT block conf 9.5% | HEK293 CHT ctr inactive
COc1ccc(/C=C2\N=C(c3ccccc3)N(c3ccc(C(=O)O)cc3)C2=O)cc1OC	CHT block -6.91 | CHT block conf 46.8% | HEK293 CHT ctr inactive
CSc1ncccc1C(=O)OCC(=O)Nc1nc(C)c(Cl)cc1Cl	none (no result: CHT block, CHT PAM)
O=C1c2ccccc2C(=O)N1CCCCSc1nnc2c(Cl)cc(Cl)cn12	CHT block -5.39 | CHT block conf inactive | HEK293 CHT ctr inactive
O=S(=O)(Nc1nc2ccccc2s1)c1ccc(Br)s1	CHT block -7.12 | CHT block conf 69.4% | HEK293 CHT ctr inactive
Cc1ccc2nc3ccc(N4CCCCCCC4)nn3c(=O)c2c1	none
Cc1ccc(-n2nc3cc(C)c(N)cc3n2)cc1	none
Cc1ccc(Oc2nnc(-c3ccccc3)c3ccccc23)cc1	none
O=c1c(-c2ccccc2)c[nH]n1-c1cccc([N+](=O)[O-])c1	CHT block -6.25 | CHT block conf 45.4% | HEK293 CHT ctr inactive
COc1ccc(C2CC(c3ccccc3)=NN2c2ccc(Cl)c(C(=O)O)c2)cc1 (stereo not given)	none
Cc1nc(CCN2C(=O)c3ccccc3C2=O)cs1	none
COc1ccc(C(=O)CSc2nnc(-c3ccco3)n2C)cc1	CHT block -5.4 | CHT block conf inactive | HEK293 CHT ctr inactive
CCCCc1cc(O)c(CCCC)c(O)c1	CHT block -5.21 | CHT block conf 67.5% | HEK293 CHT ctr inactive
CCOC(=O)c1[nH]ncc1CN1CCCC(C(=O)c2ccc(C(C)(C)C)cc2)C1 (stereo not given)	CHT block -8.8 | CHT block conf inactive | HEK293 CHT ctr inactive
CN1CCN(CC(C)(C)NS(=O)(=O)c2ccc(Cl)cc2)CC1	none
C=CCn1c(SCc2ccccc2C#N)nnc1-c1ccccc1O	CHT block -6.34 | CHT block conf inactive | HEK293 CHT ctr inactive
CS(=O)(=O)c1ccc(-c2sc3cc4c(cc3c2C(=O)NN2CCOCC2)OCO4)cc1	none (no result: CHT block, CHT PAM)
